Article PMC10127574 (ACS chemical biology, 2015)
Converted amounts (≈) assume the structure as drawn. Where two headings read alike, the source gives them in different places.

Legend:
[1] = liver microsome stability, rat; assay type: in vitro ADME; conditions: rat liver microsomes
[2] = tested on: cysteines (proteome-wide); test: proteome-wide activity-based protein-profiling assay
[3] = target: T1, recombinant wild-type IDE (WT-IDE) (Homo sapiens, UniProt P14735); test: cell-free IDE activity assay with fluorogenic peptide substrate FRET1; assay type: biochemical
T1 sequence (P14735 1-1019): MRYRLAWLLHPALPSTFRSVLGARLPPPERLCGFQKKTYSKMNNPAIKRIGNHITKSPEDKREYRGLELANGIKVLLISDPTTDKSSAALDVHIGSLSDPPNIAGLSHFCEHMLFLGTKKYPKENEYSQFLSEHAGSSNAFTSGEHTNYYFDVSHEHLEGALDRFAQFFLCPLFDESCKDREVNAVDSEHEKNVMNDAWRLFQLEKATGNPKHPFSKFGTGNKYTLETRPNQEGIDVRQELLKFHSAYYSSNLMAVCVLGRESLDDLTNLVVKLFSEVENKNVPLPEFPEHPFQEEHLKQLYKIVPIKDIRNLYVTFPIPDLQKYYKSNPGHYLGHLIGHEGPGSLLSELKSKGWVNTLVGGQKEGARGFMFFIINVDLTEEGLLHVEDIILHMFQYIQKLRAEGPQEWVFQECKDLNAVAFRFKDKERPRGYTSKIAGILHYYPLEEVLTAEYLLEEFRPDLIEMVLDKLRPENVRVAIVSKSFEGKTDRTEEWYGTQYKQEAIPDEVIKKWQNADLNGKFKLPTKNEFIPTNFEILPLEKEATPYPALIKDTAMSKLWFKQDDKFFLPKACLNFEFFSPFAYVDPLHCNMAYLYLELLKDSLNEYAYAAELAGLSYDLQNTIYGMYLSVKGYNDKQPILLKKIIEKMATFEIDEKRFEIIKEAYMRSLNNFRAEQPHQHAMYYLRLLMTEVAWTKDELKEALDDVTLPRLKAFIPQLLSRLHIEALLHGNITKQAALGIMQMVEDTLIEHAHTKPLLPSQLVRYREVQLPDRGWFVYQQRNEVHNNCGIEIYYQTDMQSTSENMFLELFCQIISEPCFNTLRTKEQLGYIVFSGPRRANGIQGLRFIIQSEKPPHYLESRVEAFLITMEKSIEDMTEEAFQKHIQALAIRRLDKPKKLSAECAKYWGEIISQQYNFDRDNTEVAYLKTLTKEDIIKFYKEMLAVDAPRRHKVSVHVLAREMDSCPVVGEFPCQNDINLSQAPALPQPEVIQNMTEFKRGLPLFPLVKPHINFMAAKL

[4] = chemical stability in PBS; assay type: physicochemical
[5] = solubility in assay buffer; assay type: physicochemical; conditions: aqueous buffer
[6] = liver microsome stability, mouse; assay type: in vitro ADME; conditions: mouse liver microsomes
[7] = target: T2, intracellular pools of IDE (Mus musculus, UniProt Q9JHR7); test: intracellular IDE activity in BV-2 cells; assay type: cell-based; conditions: 30 μM, 16 h, cell extracts
T2 sequence (Q9JHR7 1-1019): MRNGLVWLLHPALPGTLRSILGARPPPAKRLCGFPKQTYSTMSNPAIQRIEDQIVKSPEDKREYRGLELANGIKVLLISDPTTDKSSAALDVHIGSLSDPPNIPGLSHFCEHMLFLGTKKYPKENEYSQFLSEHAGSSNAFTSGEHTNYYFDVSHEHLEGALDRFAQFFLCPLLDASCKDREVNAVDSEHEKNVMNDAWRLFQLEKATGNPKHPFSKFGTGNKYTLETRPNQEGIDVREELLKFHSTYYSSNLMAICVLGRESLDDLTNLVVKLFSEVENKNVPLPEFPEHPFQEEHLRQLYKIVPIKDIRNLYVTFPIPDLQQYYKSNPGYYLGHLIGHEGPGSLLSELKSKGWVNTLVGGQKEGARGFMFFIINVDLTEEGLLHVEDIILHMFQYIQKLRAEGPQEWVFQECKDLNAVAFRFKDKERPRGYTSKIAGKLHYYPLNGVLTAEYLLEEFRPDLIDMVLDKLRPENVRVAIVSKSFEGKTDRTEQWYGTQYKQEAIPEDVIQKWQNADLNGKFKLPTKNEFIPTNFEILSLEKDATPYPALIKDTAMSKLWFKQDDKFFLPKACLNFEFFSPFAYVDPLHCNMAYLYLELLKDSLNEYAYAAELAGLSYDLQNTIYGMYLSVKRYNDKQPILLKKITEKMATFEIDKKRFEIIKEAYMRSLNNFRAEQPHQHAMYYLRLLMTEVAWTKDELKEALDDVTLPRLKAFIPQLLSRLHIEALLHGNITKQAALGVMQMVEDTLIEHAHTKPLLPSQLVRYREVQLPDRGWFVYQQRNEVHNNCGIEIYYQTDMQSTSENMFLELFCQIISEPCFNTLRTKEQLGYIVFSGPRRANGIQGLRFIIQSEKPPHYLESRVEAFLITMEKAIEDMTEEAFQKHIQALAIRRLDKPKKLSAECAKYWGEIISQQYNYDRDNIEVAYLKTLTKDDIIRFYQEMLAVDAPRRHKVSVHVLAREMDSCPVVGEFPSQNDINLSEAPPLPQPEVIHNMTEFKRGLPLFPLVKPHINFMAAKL
Procedure, shortened: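 BV-2 cells were treated 16 h with 30 μM compound, then conditioned medium was collected. Cells were washed in PBS, lysed hypotonically in 50 mM Tris-HCl at 4 °C, extruded through a needle and centrifuged. Extracts were diluted 1:200 (v:v). Activity was measured by avidin-agarose precipitation Aß degradation assay with FAßB. Mean ± SEM, 3 replications.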

IDE = target: T3, IDE (Homo sapiens, UniProt P14735); test: insulin degradation, homogeneous time-resolved fluorescence-based assay; assay type: biochemical; conditions: read-out: IC50^app in vitro, insulin; insulin as substrate; n=4
T3 sequence (P14735 1-1019): T1 sequence (P14735 1-1019)

WT-IDE = target: T4, WT-IDE (Homo sapiens, UniProt P14735); test: kinetics of irreversible inhibition; assay type: biochemical
T4 sequence (P14735 1-1019): T1 sequence (P14735 1-1019)
Procedure, shortened: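 Recombinant WT-IDE (2 nM) and FRET1 substrate (5 μM) were monitored continuously at 3-s intervals, starting immediately after adding inhibitor at several concentrations. Curve fits gave observed rate constants, which were plotted against inhibitor concentration. A hyperbolic fit gave kinhib and KM. LE was taken as ΔG/heavy atoms using KM; SEI as pKM/tPSA/100 Å2.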

HEK-293 cells = test: luminescence-based HEK cell viability; design: species or system human; conditions: up to 100 μM
[8] = liver microsome stability, human; assay type: in vitro ADME; conditions: human liver microsomes

## O=c1c2cc(F)ccc2sn1-c1cc(S(=O)(=O)N2CCOCC2)ccc1N1CCOCC1 [Compound 8, 5-fluoro-2-(2-morpholin-4-yl-5-morpholin-4-ylsulfonylphenyl)-1,2-benzothiazol-3-one]
[1]
  Liver microsome stability, Rat: 50 min
[2]
  reactivity with cysteines in proteome-wide activity-based protein profiling: minimal reactivity
[3]
  BEI (binding efficiency index, pIC50^app/MW, kDa): 15
[3]; read-out: IC50^app cell-free, Table 2
  IC50: 63 nM
[3]; read-out: IC50^app in vitro, FRET1, Table 3, n=5
  IC50: 63 ± 8.1 nM
[4]
  Chemical stability in PBS: >> 48 hr.
[5]
  solubility: 5.1 µM (≈ 2.45 µg/mL)
[6]
  Liver microsome stability, Mouse: 24 min
[7]
  inhibition of intracellular pools of IDE in BV-2 cells: does not affect
IDE
  IC50: 82 ± 20.2 nM
WT-IDE; Table 3, n=5
  kinhib: 13.4 ± 2.7 (n=5) min^−1
WT-IDE; WT-IDE 2 nM, FRET1 5 μM, rate constant of irreversible step
  kinhib: 13.4 min⁻¹
WT-IDE; calculated using KM value
  LE (ligand efficiency, ΔG/HA): 0.234 kcal mol^−1 HA^−1
HEK-293 cells
  toxicity in cells: no toxicity
[8]
  Liver microsome stability, Human: > 120 min
